Results from PMC5035790 (Annals of Oncology, 2016).
Marks after values point to notes of the source that are not given here.

What was measured:
p110γ = details: read-out: IC50 p110γ; cited from earlier work
advanced solid tumors = assay: Tumor response by investigator, modified RECIST version 1.1; format: in vivo, human
Procedure, shortened: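 Solid-tumour patients (dose-escalation cohorts 0.1–1.2 mg/kg, expansion at 0.8 mg/kg) received a 1-h IV infusion on days 1, 8 and 15 of 28-day cycles until progression. Response was by investigator assessment using modified RECIST 1.1. PTEN loss by IHC was defined as 0% tumour cells staining, low as 1% to <5%, and positive as ≥5%.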

plasma glucose = assay: Plasma glucose and insulin pharmacodynamics; format: in vivo, human; details: 33 of 51; blood glucose >200 mg/dl
[1] = Plasma pharmacokinetics of copanlisib; format: in vivo, human
p110α = details: read-out: IC50 p110α; cited from earlier work
[2] = cycle 1 day 1, NHL expansion, 0.8 mg/kg, n=9, value (range)
[3] = cycle 1 day 1, diabetic expansion, 0.4 mg/kg, n=6, value (range)
[4] = cycle 1 day 1, solid tumors expansion, 0.8 mg/kg, n=25, value (range)
[5] = human, plasma, intravenous, 0.8 mg/kg

Structure (SMILES): COc1c(OCCCN2CCOCC2)ccc2c1N=C(NC(=O)c1cnc(N)nc1)N1CCN=C21 [copanlisib, Copanlisib]
- IC50 (p110γ): 6.4 nM
- tumor reduction (advanced solid tumors; 1 patient with endometrial carcinoma, 0.4 mg/kg cohort, stable disease): > 25%
- objective response or stable disease for >4 cycles (advanced solid tumors; 10 patients without complete PTEN loss): none
- partial response (PR) (advanced solid tumors; 48 patients with solid tumors, 2 patients, 1 confirmed, 1 unconfirmed): 4%
- complete response (CR) (advanced solid tumors; 48 patients with solid tumors, one patient): 2%
- disease progression by clinical judgment (advanced solid tumors; 48 patients with solid tumors, seven patients): 15%
- patients with stable disease ≥6 cycles (advanced solid tumors; of the 15 patients with stable disease): 6 patients
- cycles until CR (advanced solid tumors; patient with endometrial carcinoma, PIK3CA and PTEN mutations, complete PTEN loss, 0.8 mg/kg): 10 cycles
- overall response rate (advanced solid tumors; patients with solid tumors): 6%
- CR, PR, or stable disease lasting ≥6 cycles (advanced solid tumors; solid tumors at MTD with complete PTEN loss, 3 of 7): 43%
- CR, PR, or stable disease (advanced solid tumors; solid tumors at MTD without PTEN loss, seven patients): none
- non-diabetic patients receiving at least 1 dose of short-acting insulin (plasma glucose): 65%
- coefficients of variation of Cmax and AUC(0–25) ([1]; 0.1 to 1.2 mg/kg): 30–50%
- inter-patient variability of AUC ([1]; MTD 0.8 mg/kg): 47%
- terminal half-life ([1]; MTD 0.8 mg/kg, coefficient of variation 43%): ~38 h
- Cmax levels of unbound copanlisib ([1]; at the MTD): ~150 nM
- dose dependence of Cmax and AUC(0–25) ([1]; between 0.1 and 1.2 mg/kg): dose-proportionally
- tlast ([1]; cycle 1 day 1, MTD 0.8 mg/kg combined, n=7, value (range)): 142.5 (25.0–194.2)^e h
- Tmax ([1]; cycle 1 day 1, MTD 0.8 mg/kg combined, n=34, value (range)): 1.0 (0.5–3.0)^d h
- Tmax [1, 2]: 1.0 (0.5–1.0) h
- tlast [1, 2]: 167.0 (47.3–191.9) h
- tlast ([1]; cycle 1 day 1, cohort 1, 0.1 mg/kg, n=1, individual data): 48.6 h
- tlast ([1]; cycle 1 day 1, cohort 2, 0.2 mg/kg, n=3, value (range)): 48.4 (25.0–49.0) h
- tlast ([1]; cycle 1 day 1, cohort 3, 0.4 mg/kg, n=2, range): 167.8 to 170.2 h
- tlast ([1]; cycle 1 day 1, cohort 4, 0.8 mg/kg, n=7, value (range)): 142.5 (25.0–192.0) h
- tlast ([1]; cycle 1 day 1, cohort 5, 1.2 mg/kg, n=2, range): 29.3–167.2^b,c h
- Tmax [1, 3]: 1.0 (1.0–1.2) h
- tlast [1, 3]: 49.0 (48.9–167.4) h
- Tmax [1, 4]: 1.0 (0.5–3.0) h
- tlast [1, 4]: 118.5 (46.4–194.2) h
- Tmax ([1]; cycle 1 day 15, MTD 0.8 mg/kg combined, n=36, value (range)): 1.0 (0.5–1.3)^m h
- Tmax ([1]; cycle 1 day 15, solid tumors expansion, 0.8 mg/kg, n=22, value (range)): 1.0 (0.5–1.3)^l h
- accumulation after once-weekly administration ([1]; days 1 and 15): no accumulation
- concentration at 1 week ([1]; human, blood, intravenous, 0.8 mg/kg): 1.6 nM
- AUC(0-t) ([1]; human, plasma, intravenous, 0.1 mg/kg, AUC(0–25), cycle 1 day 1, cohort 1, 0.1 mg/kg, n=1, individual data): 0.17 µg·h/mL
- AUC(0-t) ([1]; human, plasma, intravenous, 0.1 mg/kg, AUC(0–25), cycle 1 day 15, cohort 1, 0.1 mg/kg, n=1, individual data): 0.175 µg·h/mL
- AUC(0-t) ([1]; human, plasma, intravenous, 0.1 mg/kg, AUC(0–tlast), cycle 1 day 1, cohort 1, 0.1 mg/kg, n=1, individual data): 0.254 µg·h/mL
- Cmax ([1]; human, plasma, intravenous, 0.1 mg/kg, cycle 1 day 1, cohort 1, 0.1 mg/kg, n=1, individual data): 0.0329 µg/mL
- Cmax ([1]; human, plasma, intravenous, 0.1 mg/kg, cycle 1 day 15, cohort 1, 0.1 mg/kg, n=1, individual data): 0.0376 µg/mL
- Tmax ([1]; human, plasma, intravenous, 0.1 mg/kg, tmax, cycle 1 day 1, cohort 1, 0.1 mg/kg, n=1, individual data): 0.5 h
- Tmax ([1]; human, plasma, intravenous, 0.2 mg/kg): 1 h
- AUC(0-t) ([1]; human, plasma, intravenous, 0.2 mg/kg, AUC(0–25), cycle 1 day 1, cohort 2, 0.2 mg/kg, n=3, geometric mean (%CV)): 0.384 µg·h/mL
- AUC(0-t) ([1]; human, plasma, intravenous, 0.2 mg/kg, AUC(0–25), cycle 1 day 15, cohort 2, 0.2 mg/kg, n=3, geometric mean (%CV)): 0.453 µg·h/mL
- AUC(0-t) ([1]; human, plasma, intravenous, 0.2 mg/kg, AUC(0–tlast), cycle 1 day 1, cohort 2, 0.2 mg/kg, n=3, geometric mean (%CV)): 0.472 µg·h/mL
- Cmax ([1]; human, plasma, intravenous, 0.2 mg/kg, cycle 1 day 1, cohort 2, 0.2 mg/kg, n=3, geometric mean (%CV)): 0.0798 µg/mL
- Cmax ([1]; human, plasma, intravenous, 0.2 mg/kg, cycle 1 day 15, cohort 2, 0.2 mg/kg, n=3, geometric mean (%CV)): 0.0894 µg/mL
- Tmax ([1]; human, plasma, intravenous, 0.2 mg/kg, tmax, cycle 1 day 1, cohort 2, 0.2 mg/kg, n=3, value (range)): 1.1 h
- Tmax ([1]; human, plasma, intravenous, 0.4 mg/kg): 1 h
- AUC(0-t) ([1]; human, plasma, intravenous, 0.4 mg/kg, AUC(0–25), cycle 1 day 1, cohort 3, 0.4 mg/kg, n=2, range): 0.348 to 0.556 µg·h/mL
- AUC(0-t) ([1]; human, plasma, intravenous, 0.4 mg/kg, AUC(0–25), cycle 1 day 1, diabetic expansion, 0.4 mg/kg, n=6, geometric mean (%CV)): 0.607 µg·h/mL
- AUC(0-t) ([1]; human, plasma, intravenous, 0.4 mg/kg, AUC(0–25), cycle 1 day 15, cohort 3, 0.4 mg/kg, n=2, range): 0.324 to 0.803 µg·h/mL
- AUC(0-t) ([1]; human, plasma, intravenous, 0.4 mg/kg, AUC(0–25), cycle 1 day 15, diabetic expansion, 0.4 mg/kg, n=6, geometric mean (%CV)): 0.687 µg·h/mL
- AUC(0-t) ([1]; human, plasma, intravenous, 0.4 mg/kg, AUC(0–tlast), cycle 1 day 1, cohort 3, 0.4 mg/kg, n=2, range): 0.722 to 1.45 µg·h/mL
- AUC(0-t) ([1]; human, plasma, intravenous, 0.4 mg/kg, AUC(0–tlast), cycle 1 day 1, diabetic expansion, 0.4 mg/kg, n=6, geometric mean (%CV)): 1.07 µg·h/mL
- Cmax ([1]; human, plasma, intravenous, 0.4 mg/kg, cycle 1 day 1, cohort 3, 0.4 mg/kg, n=2, range): 0.143 to 0.144 µg/mL
- Cmax ([1]; human, plasma, intravenous, 0.4 mg/kg, cycle 1 day 1, diabetic expansion, 0.4 mg/kg, n=6, geometric mean (%CV)): 0.138 µg/mL
- Cmax ([1]; human, plasma, intravenous, 0.4 mg/kg, cycle 1 day 15, cohort 3, 0.4 mg/kg, n=2, range): 0.0701 to 0.193 µg/mL
- Cmax ([1]; human, plasma, intravenous, 0.4 mg/kg, cycle 1 day 15, diabetic expansion, 0.4 mg/kg, n=6, geometric mean (%CV)): 0.151 µg/mL
- half-life ([1]; human, plasma, intravenous, 0.4 mg/kg, t1/2, cycle 1 day 1, cohort 3, 0.4 mg/kg, n=1): 60.6 h
- half-life ([1]; human, plasma, intravenous, 0.4 mg/kg, t1/2, cycle 1 day 1, diabetic expansion, 0.4 mg/kg, n=2, value (%)): 34.4 h
- Tmax ([1]; human, plasma, intravenous, 0.4 mg/kg, tmax, cycle 1 day 1, cohort 3, 0.4 mg/kg, n=2, range): 0.5 to 1.1 h
- Tmax ([1]; human, plasma, intravenous, 0.4 mg/kg, tmax, cycle 1 day 15, cohort 3, 0.4 mg/kg, n=2, range): 0.5 to 1.1 h
- Tmax [1, 5]: 1 h
- concentration at 8 day of cycle 1 [1, 5]: 0.00492 µg/mL
- AUC(0-t) ([1]; human, plasma, intravenous, 0.8 mg/kg, AUC(0–25), cycle 1 day 1, MTD 0.8 mg/kg combined, n=41, geometric mean (%CV)): 1.59 µg·h/mL
- AUC(0-t) ([1]; human, plasma, intravenous, 0.8 mg/kg, AUC(0–25), cycle 1 day 1, NHL expansion, 0.8 mg/kg, n=9, geometric mean (%CV)): 1.35 µg·h/mL
- AUC(0-t) ([1]; human, plasma, intravenous, 0.8 mg/kg, AUC(0–25), cycle 1 day 1, cohort 4, 0.8 mg/kg, n=7, geometric mean (%CV)): 1.59 µg·h/mL
- AUC(0-t) ([1]; human, plasma, intravenous, 0.8 mg/kg, AUC(0–25), cycle 1 day 15, MTD 0.8 mg/kg combined, n=35, geometric mean (%CV)): 1.57 µg·h/mL
- AUC(0-t) ([1]; human, plasma, intravenous, 0.8 mg/kg, AUC(0–25), cycle 1 day 15, NHL expansion, 0.8 mg/kg, n=8, geometric mean (%CV)): 1.76 µg·h/mL
- AUC(0-t) ([1]; human, plasma, intravenous, 0.8 mg/kg, AUC(0–25), cycle 1 day 15, cohort 4, 0.8 mg/kg, n=6, geometric mean (%CV)): 1.48 µg·h/mL
- AUC(0-t) ([1]; human, plasma, intravenous, 0.8 mg/kg, AUC(0–tlast), cycle 1 day 1, MTD 0.8 mg/kg combined, n=41, geometric mean (%CV)): 2.88 µg·h/mL
- AUC(0-t) ([1]; human, plasma, intravenous, 0.8 mg/kg, AUC(0–tlast), cycle 1 day 1, NHL expansion, 0.8 mg/kg, n=9, geometric mean (%CV)): 2.71 µg·h/mL
- AUC(0-t) ([1]; human, plasma, intravenous, 0.8 mg/kg, AUC(0–tlast), cycle 1 day 1, cohort 4, 0.8 mg/kg, n=7, geometric mean (%CV)): 2.94 µg·h/mL
- Cmax ([1]; human, plasma, intravenous, 0.8 mg/kg, cycle 1 day 1, MTD 0.8 mg/kg combined, n=41, geometric mean (%CV)): 0.454 µg/mL
- Cmax ([1]; human, plasma, intravenous, 0.8 mg/kg, cycle 1 day 1, cohort 4, 0.8 mg/kg, n=7, geometric mean (%CV)): 0.293 µg/mL
- Cmax ([1]; human, plasma, intravenous, 0.8 mg/kg, cycle 1 day 15, MTD 0.8 mg/kg combined, n=36, geometric mean (%CV)): 0.463 µg/mL
- Cmax ([1]; human, plasma, intravenous, 0.8 mg/kg, cycle 1 day 15, NHL expansion, 0.8 mg/kg, n=8, geometric mean (%CV)): 0.507 µg/mL
- Cmax ([1]; human, plasma, intravenous, 0.8 mg/kg, cycle 1 day 15, cohort 4, 0.8 mg/kg, n=6, geometric mean (%CV)): 0.37 µg/mL
- half-life ([1]; human, plasma, intravenous, 0.8 mg/kg, t1/2, cycle 1 day 1, MTD 0.8 mg/kg combined, n=28, value (%)): 38.2 h
- half-life ([1]; human, plasma, intravenous, 0.8 mg/kg, t1/2, cycle 1 day 1, NHL expansion, 0.8 mg/kg, n=8, value (%)): 38.9 h
- half-life ([1]; human, plasma, intravenous, 0.8 mg/kg, t1/2, cycle 1 day 1, cohort 4, 0.8 mg/kg, n=4, value (%)): 42.3 h
- half-life ([1]; human, plasma, intravenous, 0.8 mg/kg, t1/2, cycle 1 day 1, solid tumors expansion, 0.8 mg/kg, n=16, value (%)): 36.9 h
- half-life ([1]; human, plasma, intravenous, 0.8 mg/kg, terminal half-life, MTD 0.8 mg/kg, coefficient of variation 43%): 38.2 h
- Tmax ([1]; human, plasma, intravenous, 0.8 mg/kg, tmax, cycle 1 day 1, cohort 4, 0.8 mg/kg, n=7, value (range)): 1.1 h
- Tmax ([1]; human, plasma, intravenous, 0.8 mg/kg, tmax, cycle 1 day 15, NHL expansion, 0.8 mg/kg, n=8, value (range)): 0.8 h
- AUC(0-t) ([1]; human, plasma, intravenous, 1.2 mg/kg, AUC(0–25), cycle 1 day 1, cohort 5, 1.2 mg/kg, n=2, range): 2.51 to 3.82 µg·h/mL
- AUC(0-t) ([1]; human, plasma, intravenous, 1.2 mg/kg, AUC(0–tlast), cycle 1 day 1, cohort 5, 1.2 mg/kg, n=2, range): 4.09 to 5.23 µg·h/mL
- Cmax ([1]; human, plasma, intravenous, 1.2 mg/kg, cycle 1 day 1, cohort 5, 1.2 mg/kg, n=2, range): 0.616 to 0.739 µg/mL
- half-life ([1]; human, plasma, intravenous, 1.2 mg/kg, t1/2, cycle 1 day 1, cohort 5, 1.2 mg/kg, n=1): 33 h
- Tmax ([1]; human, plasma, intravenous, 1.2 mg/kg, tmax, cycle 1 day 1, cohort 5, 1.2 mg/kg, n=2, range): 0.6 to 1.3 h
- IC50 (p110α): 0.5 nM
